MC4R antag cAMP: human MC4R antagonism in cAMP assay | inhibition, % at 6.5 µM | 360,000 compounds, 0.48% hits | MC4R-expressing cells, MTII-stimulated cAMP, LANCE TR-FRET;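 active = inhibition above its plate's cutoff, the mean of tested wells on that plate plus 3 SD, cut at about 29% in these data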
Target sequence (P32245 whole entry, looked up): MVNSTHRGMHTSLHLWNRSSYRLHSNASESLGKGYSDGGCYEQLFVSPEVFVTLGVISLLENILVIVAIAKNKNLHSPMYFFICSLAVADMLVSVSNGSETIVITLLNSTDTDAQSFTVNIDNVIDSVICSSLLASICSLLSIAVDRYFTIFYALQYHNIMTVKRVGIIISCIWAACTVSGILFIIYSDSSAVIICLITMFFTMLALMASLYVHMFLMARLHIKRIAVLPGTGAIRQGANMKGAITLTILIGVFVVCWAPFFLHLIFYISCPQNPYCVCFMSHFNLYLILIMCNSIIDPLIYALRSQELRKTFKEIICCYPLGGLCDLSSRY
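Assay system: U2OS cells stably expressing human melanocortin 4 receptor (MC4R) / Dosing: 6.5 µM / Timing: compound 30 min, challenge 1 h, detection 1 h / Measured by: Eu-cAMP/anti-cAMP TR-FRET, emission 671 nm / Replicates: singlicate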
MC4R ag barr: human MC4R agonism via beta-arrestin; P32245; U2OS MC4R beta-arrestin complementation, luminescence; percent of melanotan II response, DMSO zero; activation, % at 8.9 µM; 360,000 compounds, 0.98% hits; AID 540308;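 active = activation above a per-plate cutoff, the mean activation of sample wells on that plate plus 3 SD, cut at about 8% in these data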
A1 inh: inhibitors of the anti-apoptotic protein A1, read as caspase activation | MEF A1-2A-BIM cells, Caspase-Glo 3/7 luminescence, 3 h; percent of clofoctol response, vehicle zero | caspase activation, % (concentration not given with the values) | 330,000 compounds, 0.066% hits | AID 2462;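 active = over half of replicate activation scores above 10%, or exactly half above 10 with the replicate mean above 10; inconclusive = replicate mean below 10 yet half the replicates above 10; inactive = over half of replicates below 10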
NALP1 yeast inh: blocks the NALP1 inflammasome reconstituted in yeast; S. cerevisiae NALP1/ASC/caspase-1 growth, X-gal OD620, 72 h; inhibition, % at 10 µM; 280,000 compounds, 0.61% hits; AID 2071; in the data active = inhibition mostly above about 24%, no sharp cut-off; inactive = mostly below about 32%
TbMetRS inhib: blocks T. brucei methionyl-tRNA synthetase activity | AID 624268 | 360,000 compounds, 0.4% hits | inhibition, % at 11.9 µM | purified T. brucei MetRS, ATP depletion, Kinase-Glo luminescence;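 active = inhibition above a per-plate cutoff of the control wells' mean inhibition plus 3 SD, cut at about 5.5% in these data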
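assay system = parasite MetRS enzyme | timing = 15 min preincubation, 2 h reaction, all 25 °C | evaluation = percent inhibition relative to median high and low control wells | medium = HEPES buffer containing pyrophosphatase, BSA, spermine, DTT | compound = single dose, 11.9 µM final nominal, 0.9% final DMSO | detection = Kinase-Glo luminescence, ATP depletion format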
NALP3 yeast inh: inhibitors of NALP3 inflammasome in yeast | Yeast reconstituted NLRP3/ASC/caspase-1, beta-gal luminescence, 24 h | inhibition, % at 10 µM | 330,000 compounds, 0.39% hits | AID 2825;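 active = inhibition of 50% or more; inactive = inhibition below 50%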
cAMP nonselect: U2OS forskolin cAMP inhibition counter-screen; parental U2OS, LANCE TR-FRET; shares compounds with MC4R antag cAMP; 1,600 compounds, 26% hits; inhibition, % at 6.5 µM;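 active = mean inhibition over triplicates above the low-control well mean plus 3 SD, set per campaign, cut at about 13% in these data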;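 note: signal is single emission at 671 nm which falls as cellular cAMP rises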
MC4R antag conf: human MC4R cAMP antagonism confirmation | shares compounds with MC4R antag cAMP | MC4R-expressing cells, MTII-stimulated cAMP, TR-FRET | AID 602195 | 1,600 compounds, 27% hits | inhibition, % at 6.5 µM; in the data active = inhibition above about 29%
Hits are given with their value; - = inactive; ? = inconclusive; . = no result shown; + = active, no number. Shown are actives, neighbours in structure and some others; about 2.5% of the full set was active somewhere.

SMILES | MC4R antag cAMP | MC4R ag barr | A1 inh | NALP1 yeast inh | TbMetRS inhib | NALP3 yeast inh | cAMP nonselect | MC4R antag conf
CCCNC(=O)C1(C)CCCN(Cc2c(F)cccc2F)C1 (centres undefined) | - | - | . | . | - | . | . | .
O=C(Cn1cnc2ccccc2c1=O)c1ccc2ccccc2c1 | - | - | - | - | - | - | . | .
C=C1CC2(CC(c3ccccc3)OC(c3ccccc3)C2)OC1=O (centres undefined) | 34 | - | . | . | - | . | 21 | 46
CCOC(=O)c1c(-c2ccc(C)cc2)cn2ccccc12 | - | - | - | - | - | - | . | .
O=C(Nc1ccccc1)C1=C(c2ccccc2)S(=O)(=O)CCS1(=O)=O | 47 | - | . | - | - | . | 28 | 37
COc1ccccc1OCCNC(=O)CCNS(=O)(=O)c1ccc(C)cc1 | - | - | . | . | - | . | . | .
O=C(NCc1ccco1)C(c1ccccc1)N(C(=O)Cc1cccs1)c1ccccc1 (centres undefined) | - | - | - | - | - | - | . | .
O=C(CCCc1nc2ccccc2s1)NCc1cccnc1 | 28.9 | - | - | - | - | - | - | -
O=C1NCCN1Cc1ccccc1 | - | - | - | - | - | - | . | .
Cc1ccc(NC(=O)C(=O)NCC2CCCO2)cc1C (centres undefined) | 36 | - | - | - | - | - | - | -
O=C(COc1ccccc1F)Nc1ccc2[nH]c(=O)[nH]c2c1 | - | - | - | . | - | - | . | .
CC[C@@]1(C(=O)OC)N[C@H](CN(C)C(=O)COc2ccccc2)[C@@H]2C(=O)N(C)C(=O)[C@@H]21 | - | - | . | . | - | - | . | .
CCCCn1c(N)c(N(CCC(C)C)C(=O)COC(=O)c2ccc3ccccc3c2)c(=O)[nH]c1=O | - | - | . | . | - | - | . | .
CCS(=O)(=O)c1ncc(Cl)c(C(=O)Nc2ccc(S(=O)(=O)N3CCC(C)CC3)cc2)n1 | 56 | - | 42 | - | - | - | - | 39
Brc1ccsc1-c1csc(-c2ccncc2)n1 | 34 | - | - | - | - | - | - | -
COc1ccc(-c2cc(C(=O)N(C)CC(=O)Nc3cccc(F)c3)c3ccccc3n2)cc1OC | 30 | - | . | . | - | . | - | -
O=C(CN1CCCCC1)N/N=C/c1cccc(Cl)c1 | - | - | - | - | - | - | . | .
COC(=O)COc1ccc(S(=O)(=O)Nc2ccccc2C(=O)OC)cc1 | 35 | - | - | - | - | - | 21 | 35
CN1CCN(C(=O)/C=C/c2cn(-c3ccccc3)nc2-c2ccc3c(c2)OCCO3)CC1 | 36 | - | - | - | - | - | - | -
O=C(Nc1cccc(-c2cnc3ccccc3n2)c1)c1ccco1 | - | - | - | - | - | - | . | .
CCOC(=O)c1ccccc1NC(=O)COC(=O)c1ccc(OCC(=O)N2CCOCC2)c(OCC)c1 | 30 | 9.1 | . | . | - | . | - | -
CCOC(=O)C(=Cc1ccc(-n2ccnc2)cc1)C(=O)OCC | 34 | - | - | - | - | - | - | -
O=C(COC(=O)CNC(=O)c1ccccc1)NCc1ccc2c(c1)OCO2 | - | - | - | . | - | - | . | .
Cc1ccc2c(c1)c1c(n2CCc2ccc(C)nc2)CCN(C)C1 | - | - | - | . | - | - | . | .
O=C(CS(=O)c1ccc(C(F)(F)F)cc1[N+](=O)[O-])Oc1ccccc1 (centres undefined) | 49 | - | 9.2 | - | - | - | - | 34
SMILES | MC4R antag cAMP | MC4R ag barr | A1 inh | NALP1 yeast inh | TbMetRS inhib | NALP3 yeast inh | cAMP nonselect | MC4R antag conf
CCOc1ccc(NC(=O)COc2ccc(C(=O)NC(C)c3ccc(S(N)(=O)=O)cc3)cc2OC)cc1 (centres undefined) | - | - | - | . | - | - | . | .
CN(C)S(=O)(=O)c1ccc(N2CCCC2)c(C(=O)NNC(=O)c2ccc(F)cc2)c1 | - | - | - | . | - | - | . | .
COC(=O)C1CC2(C(=O)OC)CC(C(=O)OC)(CC(C(=O)OC)C2=O)C1=O (centres undefined) | - | - | . | . | - | . | . | .
O=C(Nc1ccccc1Cl)c1c(F)c(F)c(F)c(F)c1F | 37 | - | - | . | - | - | 49 | 77
Cc1cccc(NC(=O)COC(=O)CN2C(=O)c3ccccc3C2=O)c1 | - | - | . | . | - | . | . | .
O=C(CNC(=O)c1ccc(Cl)cc1Cl)OCC(=O)N1CCCC1=O | 35.2 | - | - | . | - | - | 18.9 | 29.8
CN(CC(=O)NCCc1ccc(S(N)(=O)=O)cc1)S(=O)(=O)c1ccc(Br)s1 | - | - | - | - | - | - | . | .
O=C(CCCc1c[nH]c2ccccc12)NCc1ccccc1F | - | - | - | - | - | - | . | .
Cc1cc(C)nc(-n2nc(C)cc2NC(=O)c2ccc(S(=O)(=O)N3CCOCC3)cc2)n1 | . | . | - | - | . | - | . | .
CC(=O)Nc1ccc(S(=O)(=O)NC2(C(F)(F)F)NC(=O)N(Cc3ccccc3)C2=O)cc1 (centres undefined) | - | - | - | - | - | - | . | .
COc1cc(-c2nc3ccc4ccccc4c3c3c2CCC3)cc(OC)c1OC | 32 | - | - | - | - | - | - | 31
Oc1ccc(-c2n[nH]c(C(F)(F)F)c2-c2ccccc2)c(O)c1 | 30 | - | - | - | - | - | - | -
CCN(CC)CCN1C(=O)C2C(C(=O)Nc3cccc(C)c3)C3C=CC2(O3)C1C(=O)NC1CCCC(C)C1C (centres undefined) | - | - | - | - | - | - | . | .
CC(C)(C)c1cc(C(c2cccnc2)N2CCN(CCO)CC2)cc(C(C)(C)C)c1O (centres undefined) | 29 | - | 25 | - | - | - | - | -
Cc1cccc(C)c1NC(=O)COc1ccccc1C(=O)Nc1ccc(Br)cn1 | 33 | - | - | - | - | - | 50 | 91
COC(=O)c1ccc2c(=O)n(Cc3ccco3)c(SCC(=O)Nc3ccccc3Cl)nc2c1 | 29 | - | - | - | - | - | - | -
O=c1cc(SCc2ccc(Cl)cc2Cl)nc[nH]1 | - | - | . | . | - | . | . | .
O=Cc1ccc(-c2cccc([N+](=O)[O-])c2)o1 | - | - | - | - | - | - | . | .
O=C(NCc1ccco1)C(c1ccccc1)N(C(=O)Cc1cccs1)c1cccnc1 (centres undefined) | 29 | - | - | - | - | - | - | -
COc1ccccc1CC(NC(C)=O)C(=O)NC1CCN(S(=O)(=O)c2ccccc2)CC1 (centres undefined) | - | - | . | - | - | - | . | .
COCCN(C(=O)c1csnn1)C(C(=O)NC1CCCC1)c1ccccc1F (centres undefined) | 29 | - | - | - | - | - | - | -
